bIAP activator – increases bovine intestinal alkaline phosphatase activity; AID 1016; activation factor at 20 µM; purified bovine IAP, CDP-star luminescence, 30 min; stronger effect = higher value; fold of DMSO-control signal, blank-subtracted; 200,000 tested, 0.17% active;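 active = activation factor of 2 or more at 20 µM, a signal rise over negative controls twice the positive control's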
bIAP inh – blocks bovine intestinal alkaline phosphatase activity. purified bovine IAP, CDP-star luminescence, 30 min. inhibition, % at 20 µM. 190,000 tested, under 10 active;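 active = over 50% inhibition of intestinal alkaline phosphatase at 20 µM in the single-dose screen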
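Incubation: 30 min reaction at room temperature / Material: purified bovine intestinal alkaline phosphatase (IAP) enzyme / Input: enzyme at 1/65,000,000 dilution / Dosing: 20 µM single dose / Signal: CDP-star luminescence signal / Reagent: CDP-star chemiluminescent phosphatase substrate, 30 µM final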
mIAP inh – mouse IAP inhibition | AID 2806 | inhibition, % at 10 µM | purified mouse IAP, CDP-Star luminescence, 30 min | 330,000 tested, 0.2% active;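 active = inhibition of at least 40% at 10 µM in the primary screen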;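 note: plate controls were DMSO with enzyme for no effect and no enzyme wells for full effect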
hIAP act – human IAP activation. P09923. purified human IAP, CDP-Star luminescence, 30 min; stronger effect = higher value; 1 = vehicle-only enzyme, 0 = enzyme-free background. activation factor at 10 µM. 330,000 tested, 0.16% active. AID 2524;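 active = activation factor of the enzyme at least 2-fold when tested at 20 µM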
Target sequence (P09923 whole entry, looked up): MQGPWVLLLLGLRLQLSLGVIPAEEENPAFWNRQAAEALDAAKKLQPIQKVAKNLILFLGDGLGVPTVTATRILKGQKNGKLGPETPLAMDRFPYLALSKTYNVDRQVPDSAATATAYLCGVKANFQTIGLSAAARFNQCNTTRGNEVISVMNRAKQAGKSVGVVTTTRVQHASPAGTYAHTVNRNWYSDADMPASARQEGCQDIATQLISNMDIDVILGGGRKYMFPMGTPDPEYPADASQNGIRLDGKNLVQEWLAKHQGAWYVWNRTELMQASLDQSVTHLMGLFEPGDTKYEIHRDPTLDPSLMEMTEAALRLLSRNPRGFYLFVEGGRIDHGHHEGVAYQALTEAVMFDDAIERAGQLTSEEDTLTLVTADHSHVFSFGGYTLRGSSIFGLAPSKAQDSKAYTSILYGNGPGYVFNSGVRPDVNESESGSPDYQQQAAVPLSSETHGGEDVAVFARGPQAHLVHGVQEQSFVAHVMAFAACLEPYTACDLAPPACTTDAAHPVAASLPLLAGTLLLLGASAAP
hIAP inh – blocks human intestinal alkaline phosphatase; inhibition, % at 10 µM; 330,000 tested, 0.12% active; purified IAP, CDP-Star luminescence, 30 min; AID 2544; P09923;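 active = inhibition reaching a set limit with compound at 10 µM in the primary screen, cut at about 35% in these data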;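 note: plate controls were DMSO wells with enzyme for no effect and no-enzyme buffer wells for full effect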
mIAP activ – increases mouse intestinal alkaline phosphatase activity | activation factor at 10 µM | 330,000 tested, 0.24% active | muIAP, CDP-Star luminescence, 30 min; stronger effect = higher value; 1 = vehicle-only enzyme signal, 0 = enzyme-free wells;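 active = activation factor of at least 2 at 20 µM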
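Assay system: mouse IAP enzyme; Reagent: CDP-Star chemiluminescent phosphatase substrate; Compound: DMSO-dissolved test compounds; Incubation: 30 min, room temperature; Technique: luminescence from enzymatic CDP-Star hydrolysis; Controls: DMSO-only wells and no-enzyme negative control.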
* marks the source's active call; other numbers are inactive results; x = no result shown. In the library only some 0.79% were active in any assay of this set; here they are far more common.

SMILES	bIAP activator	bIAP inh	mIAP inh	hIAP act	hIAP inh	mIAP activ
Cc1cc(=O)n2[nH]c(C(=O)O)nc2n1	0.9	6	12	1.1	-13	0.88
N#Cc1c(N)sc(=S)c2c1CCCCC2	0.9	12	48*	1	-4	0.52
Cc1ccc(NC2=NC(C(=O)Nc3ccc(C)c(C)c3)CC(=O)N2)cc1 (configuration not stated)	2*	-96	7	1.1	-10	0.93
CC(C)CN(C(=O)COc1ccc([N+](=O)[O-])cc1)c1c(N)n(CC(C)C)c(=O)[nH]c1=O	x	x	-1	1.1	-14	1
CCCCn1c(N)c(N(CC(C)C)C(=O)c2ccc(-c3ccc([N+](=O)[O-])cc3)o2)c(=O)[nH]c1=O	x	x	8	1.1	-9	0.93
Cc1ccc(C(=O)Nc2nnc(CC(=O)N/N=C/c3ccncc3)s2)cc1	1.1	-7	17	0.99	1	0.83
O=C(N/N=C/c1ccc[nH]1)c1cccc(Br)c1	1.6	-56	29	0.99	1	0.71
O=C(Nc1cccc(Cl)c1)C1C2CCC3C(CCC21)C3(Cl)Cl (configuration not stated)	0.9	14	-188	0.9	10	2.9*
COc1ccccc1NC(=S)NC1CCCCCCCCCCC1	x	x	-134	1.6	-61	2.3*
CSCC[C@H](NC(=O)c1cccc(S(=O)(=O)N2CCCCCC2)c1)c1nc2ccccc2[nH]1	x	x	-16	1.2	-19	1.2
COCCCNC(=O)c1ccc(S(=O)(=O)c2ccc(Cl)cc2)c(NC(C)=O)c1	x	x	11	1	-4	0.89
O=C(O)Cc1ccc(O)c(O)c1	x	x	60*	0.85	15	0.4
Cc1cc2nnc(SCC(=O)NC3CCCCC3)n2c(N)n1	x	x	1	0.9	10	0.99
COc1ccccc1CNC(=O)CCNS(=O)(=O)c1ccc2c(c1)CC(C)N2C(C)=O (configuration not stated)	x	x	9	0.97	3	0.91
COc1ccc2[nH]c(=O)c(-c3nnn(-c4ccc(Cl)c(Cl)c4)n3)cc2c1	x	x	1	0.84	16	0.99
O=C(CSc1nnc2c(n1)[nH]c1ccccc12)Nc1nncs1	x	x	17	1	0	0.83
Cn1c(=O)c2c(nc(N/N=C/c3ccco3)n2C)n(C)c1=O	2.1*	-108	6	1.4	-35	0.94
CCOc1cc(/C=C2\NC(=S)N(c3c(C)n(C)n(-c4ccccc4)c3=O)C2=O)ccc1O	0.9	9	42*	0.67	33	0.58
CCOP(=O)(OCC)C(NC(=O)Nc1ccc(Cl)c(Cl)c1)c1ccccc1 (configuration not stated)	0.9	6	-402	0.96	4	5*
Cc1ccc(C(=O)c2cn[nH]c2-c2cc(Cl)ccc2O)cc1	1.5	-51	3	1.1	-7	0.97
O=C(COC(=O)Cc1c(F)cccc1Cl)Nc1nnc(-c2ccccc2)o1	x	x	8	0.92	8	0.92
CC(C)c1ccc(NC(=S)NC2CCCCCC2)cc1	1	1	-224	1.3	-26	3.2*
COc1ccc(CCNC(=O)c2cc3c(cc2Cl)N2CCCCCC2=NS3(=O)=O)cc1	x	x	-4	1.4	-38	1
O=C(COC(=O)c1cc(Cl)ccc1O)NCC1CCCO1 (configuration not stated)	x	x	0	1.1	-7	1
CN(C)S(=O)(=O)c1cccc(-c2nn(-c3ccccc3)cc2/C=C2\SC(=S)NC2=O)c1	2.1*	-108	x	x	x	x
SMILES	bIAP activator	bIAP inh	mIAP inh	hIAP act	hIAP inh	mIAP activ
CSc1ccccc1NC(=O)Nc1cccc(Cl)c1	0.9	6	-113	0.91	9	2.1*
COc1ccc(N(CC(=O)Nc2ccc(Cc3ccncc3)cc2)S(=O)(=O)c2ccccc2)cc1	x	x	-135	1.2	-22	2.4*
COc1cccc(C(C)NC(=S)NCc2ccc(Cl)cc2)c1 (configuration not stated)	0.8	23	-148	1.2	-22	2.5*
FC(F)Sc1ccc(NC(=S)NC2CCCC2)cc1	0.8	16	-156	1.2	-17	2.6*
Cc1noc(C)c1COC(=O)c1ccc(-c2nc3ccccc3s2)s1	1	2	42*	1	-2	0.58
CCc1noc(C)c1C(=O)Nc1ccc(F)c(F)c1F	x	x	8	1	-1	0.92
Cc1ccc(C(=O)Cn2c(=N)n(N)c3ccccc32)cc1	x	x	7	1.1	-11	0.93

From PubChem
